Several values for one entry are separate records, joined by “and”; a condition that tells them apart may be missing. Equal values may be shown once. Entries after “also recorded” stand apart in the source; their conditions may differ.
Legend:
[1] = in CH3OH; cited from earlier work
isolated P-gp = details: ref 7−9; cited from earlier work
[2] = test system: mitochondria of Colo-26 cells; experiment: Colocalization by ImageStream flow cytometry; assay type: cell-based, murine; details: Colo-26 cells incubated with both agents; ±SD
In short: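 Colo-26 cells (5 × 10^5 in 0.5 mL medium) co-incubated 15 min with MitoTracker Green and MitoTracker Red. Cells were then centrifuged, and medium replaced with Hanks PBS. Resuspended cells kept on ice and imaged by ImageStream (480–560 and 642–745 nm channels; MTG excited at 488 nm). Per-cell similarity was a log-transformed Pearson correlation of spatially correlated pixel intensities over the whole cell, averaged over 1300 cells.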

Colo-26 cells [3] = experiment: Phototoxicity toward Colo-26 cells with tunable dye laser; assay type: cell-based, murine; details: for Phototoxicity (in words): 0.15 μM, 5.0 J cm^–2 of laser light; for LD50/EC50 (laser, 1.0 J cm^–2): dark LD50 over EC50 with 1.0 J cm^–2 of laser light
[4] = Steady-state fluorescence in CH3OH; assay type: physicochemical; details: excitation at 532 nm; for Quantum yield for fluorescence ΦFL: 3 as standard, ±SD
In short: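 Steady-state emission spectra recorded in CH3OH on a spectrofluorometer with 532 nm excitation. Quantum yield determined relative to a reference rhodamine dye in CH3OH (ΦFL = 0.93).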

[5] = Singlet oxygen yield from 1O2 luminescence at 1270 nm; assay type: physicochemical; details: air-saturated CH3OH; ±SD
In short: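 Air-saturated CH3OH solutions in quartz cuvettes. Excitation by 532 nm second harmonic of a nanosecond-pulsed Nd:YAG laser (20 Hz) for time-resolved 1O2 luminescence decay at 1270 nm. Emission collected at 90° through a 950 nm long-pass filter onto an NIR-detector spectrometer. Steady-state NIR emission spectra used a 532 nm diode-pumped solid-state laser.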

Colo-26 cells [6] = experiment: Combination PDT and doxorubicin in Colo-26 cells; assay type: cell-based, murine; details: for Synergy with Dox upon irradiation (in words): 0.15 μM dye, various Dox concentrations, 1.0 J cm^–2 laser light; for Phototoxicity (in words) in the absence of Dox: 0.15 μM, 1.0 J cm^–2 of 613 nm (15b, 17b) or 611 nm (16b, 18b) laser light, relative to dark controls; for Surviving fraction of the combination vs single treatments (in words) / Surviving fraction: 0.15 μM photosensitizer, 1.0 J cm^–2 of 611 nm light; for Surviving fraction of the combination vs single treatments (in words): 0.5 μM Dox; for Surviving fraction: 1.0 μM Dox; for Dox-only concentration giving the same surviving fraction as the combination: combination: 0.15 μM photosensitizer, 0.05 μM Dox, 1.0 J cm^–2 of light
In short: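 Colo-26 cells were seeded at 10 000/well and grown 24 h in RPMI 1640 with 10% FBS. Dye at 0.15 μM (ethanol stock) plus Dox at 0.005–5.0 μM were added together as 10× medium solutions, alongside single-agent wells. After 1 h dark, wells were kept dark or laser-irradiated at λmax (±2 nm), 3.2 mW cm–2, to 1 J cm–2. Fresh medium, 48 h at 37 °C, 5% CO2. SRB assay read at 570 nm; six replicates, ±SD, pairwise […].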

[7] = Absorption spectra in CH3OH; assay type: physicochemical
P-gp [8] = biological target: P-gp (Homo sapiens, UniProt P08183); experiment: P-gp transport and cell association in MDCKII-MDR1 monolayers; assay type: in vitro ADME; details: dog, MDCK-MDR1
P-gp [9] = experiment: as above; assay type: in vitro ADME; details: dog, MDCK-MDR1, with 24 (LSN 335984), 5 μM
Colo-26 cells [10] = experiment: Uptake in Colo-26 cells with and without verapamil by flow cytometry; assay type: cell-based, murine; details: for Uptake relative to the corresponding thioamide derivative: Colo-26 cells, Figure 2; for Increase in uptake in the presence of VER: 0.5 μM dye, 1 h, with vs without 100 μM verapamil, mean fluorescence
In short: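 Colo-26 cells exposed 1 h to 0.5 μM dye with or without 100 μM verapamil, then analysed by flow cytometry with 561 nm excitation and 710 nm emission. Mean cellular fluorescence compared between conditions; error bars SD.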

[11] = Photostability under continuous illumination; assay type: physicochemical
In short: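 Dye in 10% CH3OH/pH 7.4 buffer under continuous tungsten-source illumination at 50 mW cm–2. Loss of dye chromophore was followed as a function of delivered fluence and treated as first-order, giving the fluence for half-loss.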

P-gp [12] = details: 5 μM; cited from earlier work
[13] = 350–800 nm light at 50 mW cm^–2, 10% CH3OH in pH 7.4 buffer

Chain of P-gp (Homo sapiens, UniProt P08183) (P08183 whole entry): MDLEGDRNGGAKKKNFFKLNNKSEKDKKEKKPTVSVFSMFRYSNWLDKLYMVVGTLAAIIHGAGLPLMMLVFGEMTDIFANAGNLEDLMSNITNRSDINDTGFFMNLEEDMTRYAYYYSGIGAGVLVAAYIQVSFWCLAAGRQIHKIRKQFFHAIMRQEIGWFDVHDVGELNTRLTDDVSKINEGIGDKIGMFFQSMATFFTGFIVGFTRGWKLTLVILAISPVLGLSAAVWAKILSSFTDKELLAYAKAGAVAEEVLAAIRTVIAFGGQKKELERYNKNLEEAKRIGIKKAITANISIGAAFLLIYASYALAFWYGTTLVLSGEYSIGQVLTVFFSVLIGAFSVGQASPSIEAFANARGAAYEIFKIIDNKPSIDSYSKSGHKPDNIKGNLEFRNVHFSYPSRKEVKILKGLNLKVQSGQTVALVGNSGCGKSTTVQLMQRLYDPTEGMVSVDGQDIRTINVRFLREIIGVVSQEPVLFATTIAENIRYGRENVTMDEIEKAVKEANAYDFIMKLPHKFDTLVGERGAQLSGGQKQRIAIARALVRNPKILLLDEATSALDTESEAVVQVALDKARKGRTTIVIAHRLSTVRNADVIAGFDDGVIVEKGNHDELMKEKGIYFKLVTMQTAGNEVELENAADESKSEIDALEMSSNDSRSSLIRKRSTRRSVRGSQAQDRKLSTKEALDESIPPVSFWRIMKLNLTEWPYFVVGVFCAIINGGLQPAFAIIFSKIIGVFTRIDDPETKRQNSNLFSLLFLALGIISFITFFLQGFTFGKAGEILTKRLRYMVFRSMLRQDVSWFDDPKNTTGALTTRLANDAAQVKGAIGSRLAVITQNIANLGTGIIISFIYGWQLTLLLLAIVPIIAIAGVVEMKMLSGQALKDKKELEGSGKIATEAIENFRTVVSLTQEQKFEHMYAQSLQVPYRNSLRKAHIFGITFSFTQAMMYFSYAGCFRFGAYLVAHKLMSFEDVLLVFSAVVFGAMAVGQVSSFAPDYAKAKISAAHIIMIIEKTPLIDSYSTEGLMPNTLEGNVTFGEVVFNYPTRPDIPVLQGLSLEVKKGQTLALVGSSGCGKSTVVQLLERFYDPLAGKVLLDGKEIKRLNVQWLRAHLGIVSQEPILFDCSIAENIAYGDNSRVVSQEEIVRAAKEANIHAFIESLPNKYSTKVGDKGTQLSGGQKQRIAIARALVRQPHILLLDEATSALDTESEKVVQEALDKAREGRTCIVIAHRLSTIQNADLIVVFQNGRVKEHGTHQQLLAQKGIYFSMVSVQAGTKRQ

CC/N=c1\cc2oc3cc(NCC)c(C)cc3c(-c3ccccc3C(=O)OCC)c-2cc1C [compound 3, rhodamine 6G]
Quantum yield for fluorescence ΦFL (standard) [1]: 0.93

tetramethylrosamine [1 (E = O)]
Transport rate relative to rhodamine 123 (2) or rhodamine 6G (3) (isolated P-gp): 5- to 10 fold

C[n+]1c(C=CC=C2N(Cc3ccc(CCl)cc3)c3cc(Cl)c(Cl)cc3N2Cc2ccc(CCl)cc2)oc2ccccc21.[Cl-] [MTG, 2-[3-[5,6-dichloro-1,3-bis[[4-(chloromethyl)phenyl]methyl]-1,3-dihydro-2H-benzimidazol-2-ylidene]-1-propenyl]-3-methylbenzoxazolium chloride]
Mean bright detail similarity score with MTR [2]: 2.0 ± 0.8

CN1CCC(C)(C)c2cc3c(-c4ccc(C(=O)N5CCCCC5)s4)c4ccc(=[N+](C)C)cc-4[se]c3cc21.[Cl-] [17b, 9-(5-(Piperidylcarbamoyl)thiophen-2-yl) Selenorhodamine]
Phototoxicity (in words) (Colo-26 cells [3]): little if any phototoxicity | EC50 (Colo-26 cells [3]; Mus musculus, 48 h, read-out: EC50 (λmax ± 2 nm), 0.5 J cm^–2): > 500 nM | LD50/EC50 (laser, 1.0 J cm^–2) (Colo-26 cells [3]): 26 | Fluorescence emission maximum λFL [4]: 634 nm | Quantum yield for fluorescence ΦFL [4]: 0.009 ± 0.001 | Quantum yield for the generation of singlet oxygen Φ(1O2) [5]: 0.48 ± 0.03 | Synergy with Dox upon irradiation (in words) (Colo-26 cells [6]): No synergy; also recorded: do not show significant synergistic effects | Phototoxicity (in words) in the absence of Dox (Colo-26 cells [6]): no significant phototoxicity | Absorption maximum λmax [7]: 609 nm | Molar extinction coefficient ε [7]: 8.73 × 10^4 M^–1 cm^–1 | Papp A→B at 1 h, 5 μM (P-gp [8]): 0.09 ± 0.03 ×10⁻⁶ cm/s | Papp B→A at 1 h, 5 μM (P-gp [8]): 16.4 ± 0.4 ×10⁻⁶ cm/s | efflux ratio at 1 h, 5 μM (P-gp [8]): 182 | Papp A→B at 1 h, 5 μM (P-gp [9]): 0.1 ± 0.01 ×10⁻⁶ cm/s | Papp B→A at 1 h, 5 μM (P-gp [9]): 1.11 ± 0.02 ×10⁻⁶ cm/s | Papp at 1 h, 5 μM (P-gp [9]): ~0.6 ×10⁻⁶ cm/s | Uptake relative to the corresponding thioamide derivative (Colo-26 cells [10]): 40–50%

CN1CCC(C)(C)c2cc3c(-c4ccc(C(=S)N5CCCCC5)s4)c4ccc(=[N+](C)C)cc-4[se]c3cc21.[Cl-] [18b, 9-(5-(Piperidylcarbamothioyl)thiophen-2-yl) Selenorhodamine]
LD50/EC50 (laser, 1.0 J cm^–2) (Colo-26 cells [3]): > 55 | Fluorescence emission maximum λFL [4]: 634 nm | Quantum yield for fluorescence ΦFL [4]: 0.008 ± 0.001 | Quantum yield for the generation of singlet oxygen Φ(1O2) [5]: 0.44 ± 0.03 | Fluence after which half of the dye chromophore is lost [11, 13]: ~230 J cm^–2 | Fluence after which half of the dye chromophore is lost ([11]; 500–800 nm light at 50 mW cm^–2, 10% CH3OH in pH 7.4 buffer): ~850 J cm^–2 | Synergy with Dox upon irradiation (in words) (Colo-26 cells [6]): synergistic effects | Surviving fraction of the combination vs single treatments (in words) (Colo-26 cells [6]): statistically significant decrease | Surviving fraction (Colo-26 cells [6]): ≤ 0.20 | Phototoxicity (in words) in the absence of Dox (Colo-26 cells [6]): some phototoxicity | Dox-only concentration giving the same surviving fraction as the combination (Colo-26 cells [6]): 0.3 µM | Absorption maximum λmax [7]: 608 nm | Molar extinction coefficient ε [7]: 8.11 × 10^4 M^–1 cm^–1 | Papp A→B at 1 h, 5 μM (P-gp [8]): 0.19 ± 0.05 ×10⁻⁶ cm/s | Papp B→A at 1 h, 5 μM (P-gp [8]): 2.9 ± 0.3 ×10⁻⁶ cm/s | efflux ratio at 1 h, 5 μM (P-gp [8]): 15 | Papp A→B at 1 h, 5 μM (P-gp [9]): 0.17 ± 0.02 ×10⁻⁶ cm/s | Papp B→A at 1 h, 5 μM (P-gp [9]): 0.18 ± 0.01 ×10⁻⁶ cm/s | Papp at 1 h, 5 μM (P-gp [9]): ~0.2 ×10⁻⁶ cm/s | Increase in uptake in the presence of VER (Colo-26 cells [10]): 1.3- to 2 fold and 2 fold

O[C@@H](COc1cccc2ncccc12)CN1CCN([C@@H]2c3ccccc3[C@@H]3[C@H](c4ccccc42)C3(Cl)Cl)CC1 [compound 24]
P-gp inhibition (in words) (P-gp [12]): completely inhibits P-gp

CCN(CC)C(=S)c1ccc(-c2c3ccc(=[N+](C)C)cc-3[se]c3cc4c(cc23)C(C)(C)CCN4C)s1.[Cl-] [16b, 9-(5-(Diethylcarbamothioyl)thiophen-2-yl) Selenorhodamine]
LD50/EC50 (laser, 1.0 J cm^–2) (Colo-26 cells [3]): > 55 | Fluorescence emission maximum λFL [4]: 635 nm | Quantum yield for fluorescence ΦFL [4]: 0.008 ± 0.001 | Quantum yield for the generation of singlet oxygen Φ(1O2) [5]: 0.54 ± 0.03 | Fluence after which half of the dye chromophore is lost [11, 13]: ~230 J cm^–2 | Synergy with Dox upon irradiation (in words) (Colo-26 cells [6]): synergistic effects | Surviving fraction of the combination vs single treatments (in words) (Colo-26 cells [6]): statistically significant decrease | Surviving fraction (Colo-26 cells [6]): ≤ 0.20 | Phototoxicity (in words) in the absence of Dox (Colo-26 cells [6]): some phototoxicity | Dox-only concentration giving the same surviving fraction as the combination (Colo-26 cells [6]): 0.5 µM | Absorption maximum λmax [7]: 608 nm | Molar extinction coefficient ε [7]: 9.78 × 10^4 M^–1 cm^–1 | Increase in uptake in the presence of VER (Colo-26 cells [10]): 1.3- to 2 fold and 2 fold

CCN(CC)C(=O)c1ccc(-c2c3ccc(=[N+](C)C)cc-3[se]c3cc4c(cc23)C(C)(C)CCN4C)s1.[Cl-] [15b, 9-(5-(Diethylcarbamoyl)thiophen-2-yl) Selenorhodamine]
Phototoxicity (in words) (Colo-26 cells [3]): some phototoxicity | LD50/EC50 (laser, 1.0 J cm^–2) (Colo-26 cells [3]): 22 | Fluorescence emission maximum λFL [4]: 636 nm | Quantum yield for fluorescence ΦFL [4]: 0.009 ± 0.001 | Quantum yield for the generation of singlet oxygen Φ(1O2) [5]: 0.50 ± 0.03 | Synergy with Dox upon irradiation (in words) (Colo-26 cells [6]): No synergy; also recorded: do not show significant synergistic effects | Phototoxicity (in words) in the absence of Dox (Colo-26 cells [6]): no significant phototoxicity | Absorption maximum λmax [7]: 609 nm | Molar extinction coefficient ε [7]: 7.18 × 10^4 M^–1 cm^–1 | Uptake relative to the corresponding thioamide derivative (Colo-26 cells [10]): 40–50%
